In ChEMBL document CHEMBL1140834, “Identifying the important structural elements of brominated furanones for inhibiting biofilm formation by Escherichia coli” (2008):
Calls of active or inactive are those of the source. No cut-off for these calls is given here.

Experiments:
[1] = tested on: Escherichia coli; assay: Antibacterial activity against Escherichia coli RP437/pRSH103 at 5 to 10 ug/ml; type: functional, organism-based
Summary of the method: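 Toxicity followed as growth curves. OD600 of E. coli cultures was monitored over time in LB medium with tetracycline, containing a range of furanone concentrations.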

[2] = tested on: Escherichia coli; assay: Antibacterial activity against Escherichia coli at 60 ug/mL; type: functional, organism-based
[3] = tested on: Escherichia coli; assay: Inhibition of Escherichia coli biofilm formation at 60 ug/mL; type: functional
Summary of the method: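 DsRed-express-labeled E. coli biofilms were grown 24 h at 37 C on 316 L stainless steel coupons, with furanone added to the growth medium. Imaged by confocal microscopy. Biomass, surface coverage and mean thickness were calculated from the images and expressed relative to a no-furanone control. Four replicates.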

[4] = tested on: Escherichia coli; assay: Antibacterial activity against Escherichia coli RP437/pRSH103 assessed as reduction of colony forming unit at 40 ug/ml after 3 hrs; type: functional
Summary of the method: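 Viable counts (CFU/mL) taken before and after 3 h exposure at 37 C. A parallel culture given the same amount of ethanol (0.2%) served as negative control.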

## O=C1O/C(=C\Br)C(Br)=C1CBr
[1]
  Activity: Active

## CC1=C(Br)C(C(Br)Br)OC1=O (centres undefined)
[2]
  Activity: inactive
[3]
  inhibition at 60 µg/mL: 19%

## CC1=C(Br)C(Br)(C(Br)Br)OC1=O (centres undefined)
[2]
  Activity: inactive

## CC1=C(Br)/C(=C/Br)OC1=O
[2]
  Activity: inactive
[3]
  inhibition at 60 µg/mL: 75%

## O=C1OC(=C(Br)Br)C=C1CBr
[4]
  CFU: 390 mL⁻¹

## CC1=CC(C)OC1=O (centres undefined)
[2]
  Activity: inactive

## CC1=CC(=C(Br)Br)OC1=O
[2]
  Activity: inactive
[3]
  inhibition at 60 µg/mL: 63%

## CC1=CC(=O)OC1=O
[2]
  Activity: inactive

## COC1=CC(=O)OC1
[2]
  Activity: inactive

## O=C1OC(=C(Br)Br)C=C1C(Br)Br
[2]
  Activity: inactive
[3]
  inhibition at 60 µg/mL: 80%
